Activity calls are given as the source filed them. Unless noted, no cut-off for these calls is given here.
Assays:
[1] = tested on: Respiratory syncytial virus; test: Antiviral activity against RSV A2 infected in african green monkey Vero cells after 5 days by plaque reduction assay; type: functional, organism-based
Outline: (§1)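 Plaque reduction assay. Vero 76 cells at 2 × 10^5/well, grown overnight to confluence in D-MEM with 10% FBS. Infected 2 h with 50–100 PFU/well, unadsorbed virus removed. Overlay of D-MEM with 1% inactivated FBS and 0.75% methylcellulose, with or without serial compound dilutions. Incubated at 37 °C for 3 days (HSV-1 KOS, CVB-2 Ohio-1) or 5 days (RSV A2). Fixed and stained with crystal violet in 50% ethanol; plaques counted; EC50 by linear regression.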

[2] = Cytotoxicity against BHK cells after 48 to 96 hrs by MTT assay; type: cell-based, Mesocricetus auratus; conditions: hamster
Outline: (§2)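 Cell seeding: MDBK at 6 × 10^5 cells/mL in MEM-E with 10% horse serum and 1 mM Na pyruvate; BHK at 1 × 10^6 cells/mL in MEM-E with 10% FBS. Serial compound dilutions, 37 °C, 5% CO2. Viability of mock-infected cells by MTT after 48–96 h; CC50 is the concentration reducing viability by 50%.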

[3] = tested on: Human immunodeficiency virus 1; test: Antiviral activity against HIV1 3B infected in human MT4 cells assessed as protection from virus-induced cytopathogenicity after 4 days by MTT method; type: functional, organism-based
Outline: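 MT-4 cells, 1 × 10^4/well in RPMI with or without serial compound dilutions, infected with HIV-1 IIIB, 100 CCID50 (m.o.i. 0.01). Protection from virus-induced cytopathogenicity read by MTT.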

Poliovirus 1 = test: Antiviral activity against Polio virus type1 Sabin strain Chat infected in african green monkey Vero cells after 2 days by plaque reduction assay; type: functional, organism-based, Human poliovirus 1 strain Sabin; conditions: Enterovirus C, 48 h
[4] = tested on: Vesicular stomatitis virus; test: Antiviral activity against VSV Indiana lab infected in african green monkey Vero cells after 2 days by plaque reduction assay; type: functional, organism-based
Vaccinia virus = test: Antiviral activity against Vaccinia virus Elstree-Lister infected in african green monkey Vero cells after 3 days by plaque reduction assay; type: functional, organism-based; conditions: Orthopoxvirus vaccinia
[5] = tested on: Mammalian orthoreovirus 1; test: Antiviral activity against Reovirus 1 3651 infected in BHK21 cells assessed as protection from virus-induced cytopathogenicity after 3 to 4 days by MTT method; type: functional, organism-based; conditions: for Activity: BHK-21
[6] = tested on: Bovine viral diarrhea virus 1; test: Antiviral activity against Bovine viral diarrhea virus NADL infected in MDBK cells assessed as protection from virus-induced cytopathogenicity after 3 to 4 days by MTT method; type: functional, organism-based, Bovine viral diarrhea virus 1-NADL; conditions: Bovine viral diarrhea virus isolates and strains, MDBK
Outline: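 Cytopathogenicity protection assay. MDBK cells at 3 × 10^4/well, grown overnight to confluence. Infected with BVDV NADL at m.o.i. 0.01 in MEM-E with 0.5% inactivated FBS, 1 mM Na pyruvate and 1% kanamycin. Serial compound dilutions added after 1 h. After 3–4 days at 37 °C, viability read by MTT; EC50 is the concentration giving 50% protection.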

Yellow fever virus = test: Antiviral activity against Yellow fever virus 17D infected in BHK cells assessed as protection from virus-induced cytopathogenicity after 3 to 4 days by MTT method; type: functional, organism-based
[7] = Cytotoxicity against human MT4 cells after 96 hrs by MTT assay; type: cell-based; conditions: MT4 cells
Outline: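 Exponentially growing MT-4 cells at 1 × 10^5 cells/mL in RPMI-1640 with 10% FCS, exposed to serial compound dilutions at 37 °C, 5% CO2. Viability by MTT after 96 h; CC50 is the concentration reducing viability of mock-infected cells by 50%.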

Human alphaherpesvirus 1 = test: Antiviral activity against HSV1 KOS infected in african green monkey Vero cells after 3 days by plaque reduction assay; type: functional, organism-based; conditions: Human alphaherpesvirus 1, KOS, 72 h; outline: as §1
[8] = Cytotoxicity against african green monkey Vero cells; type: cell-based; conditions: chlorocebus sabaeus
Outline: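 Vero 76 monolayers exposed to serial compound dilutions, run in parallel on the same 24-well plates as the plaque-reduction assays. CC50 is the concentration reducing viability of mock-infected cells by 50%.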

[9] = Cytotoxicity against MDBK cells after 48 to 96 hrs by MTT assay; type: cell-based, Bos taurus; conditions: cattle, MDBK cells; outline: as §2
Coxsackievirus B2 = test: Antiviral activity against Human coxsackievirus B2 Ohio-1 infected in african green monkey Vero cells after 3 days by plaque reduction assay; type: functional, organism-based, Coxsackievirus B2 (strain Ohio-1); conditions: Enterovirus B, Vero, 72 h; outline: as §1
[10] = Selectivity index, ratio of CC50 for MDBK cells to EC50 for Bovine viral diarrhea virus NADL; type: toxicity, cell-based; conditions: cattle, read-out: Ratio CC50/EC50
[11] = Selectivity index, ratio of CC50 for human MT4 cells to EC50 for Bovine viral diarrhea virus NADL; type: toxicity, cell-based; conditions: read-out: Ratio CC50/EC50

| Structure (SMILES) | Activity [1] | CC50 [2] [µM] | Activity [3] | EC50 (Poliovirus 1) [µM] | Activity [4] | Activity (Vaccinia virus) | Activity [5] | EC50 [6] [µM] | EC50 (Yellow fever virus) [µM] | CC50 at 96 h [7] [µM] | EC50 (Human alphaherpesvirus 1) [µM] | CC50 [8] [µM] | CC50 [9] [µM] | EC50 (Coxsackievirus B2) [µM] | EC50 ([1]; human respiratory syncytial virus, A2, Vero, 120 h) [µM] | EC50 (Vaccinia virus; 72 h) [µM] | EC50 ([5]; Mammalian orthoreovirus 1, 3651, BHK-21) [µM] | selectivity ratio [10] | selectivity ratio [11] |
| --- | --- | --- | --- | --- | --- | --- | --- | --- | --- | --- | --- | --- | --- | --- | --- | --- | --- | --- | --- |
| Cn1c(-c2ccc(NC(=O)CN3CCCC3)cc2)nc2cc(C(F)(F)F)ccc21 | inactive | 27 | inactive | 50 | inactive | inactive | inactive | 7 | > 27 | 16 | 51 | > 100 | 65 | 13 | – | – | – | – | – |
| Oc1ccc(-c2nc3cc(C(F)(F)F)ccc3[nH]2)cc1 | – | > 100 | inactive | 24 | inactive | – | – | > 51 | 12 | 17 | 25 | > 100 | 51 | 5 | 20 | > 100 | 7 | – | – |
| Cn1c(-c2ccc(NC(=O)CN3CCOCC3)cc2)nc2cc(C(F)(F)F)ccc21 | inactive | > 100 | inactive | > 100 | inactive | inactive | inactive | > 100 | > 100 | ≥ 100 | > 100 | > 100 | > 100 | > 100 | – | – | – | – | – |
| Nc1ccc(-c2nc3cc(C(F)(F)F)ccc3n2C2CCCCC2)cc1 | inactive | > 100 | inactive | > 100 | inactive | inactive | inactive | > 100 | > 100 | 44 | > 100 | > 100 | > 100 | > 100 | – | – | – | – | – |
| Cn1c(-c2ccc(NC(=O)CN3CCCCC3)cc2)nc2cc(C(F)(F)F)ccc21 | inactive | > 100 | inactive | > 100 | inactive | inactive | inactive | 6 | > 100 | 9 | > 100 | > 100 | 100 | 32 | – | – | – | – | – |
| Nc1ccc(-c2nc3cc(C(F)(F)F)ccc3n2C23CC4CC(CC(C4)C2)C3)cc1 | inactive | 16 | inactive | > 60 | inactive | inactive | inactive | 7 | > 16 | 19 | > 60 | 60 | 19 | 11 | – | – | – | – | – |
| CC(=O)Nc1ccc(-c2nc3cc(C(F)(F)F)ccc3n2C23CC4CC(CC(C4)C2)C3)cc1 | inactive | > 100 | inactive | > 100 | inactive | inactive | inactive | > 82 | > 100 | 28 | > 100 | > 100 | 82 | > 100 | – | – | – | – | – |
| CCC(=O)Nc1ccc(-c2nc3cc(C(F)(F)F)ccc3n2C23CC4CC(CC(C4)C2)C3)cc1 | inactive | > 100 | inactive | > 100 | inactive | inactive | inactive | > 100 | > 100 | 86 | > 100 | > 100 | > 100 | > 100 | – | – | – | – | – |
| Cn1c(-c2ccc(NC(=O)CN3CCN(c4ccccc4)CC3)cc2)nc2cc(C(F)(F)F)ccc21 | inactive | 100 | inactive | 2 | inactive | inactive | inactive | > 1.4 | > 100 | 1.5 | > 30 | 30 | 1.4 | 3 | – | – | – | – | – |
| CCN(CC)CC(=O)Nc1ccc(-c2nc3cc(C(F)(F)F)ccc3n2C)cc1 | inactive | 16 | inactive | 35 | inactive | inactive | inactive | 10 | 7 | 9 | > 90 | 90 | 57 | 21 | – | – | – | – | – |
| CCC(=O)Nc1ccc(-c2nc3cc(C(F)(F)F)ccc3n2C)cc1 | inactive | > 100 | inactive | > 100 | inactive | inactive | inactive | > 100 | > 100 | 8 | > 100 | > 100 | > 100 | > 100 | – | – | – | – | – |
| O=C(CN1CCN(c2ccccc2)CC1)Nc1ccc(-c2nc3cc(C(F)(F)F)ccc3n2C23CC4CC(CC(C4)C2)C3)cc1 | inactive | > 100 | inactive | > 100 | inactive | inactive | inactive | > 100 | > 100 | > 100 | > 100 | > 100 | > 100 | 27 | – | – | – | – | – |
| O=C(CCl)Nc1ccc(-c2nc3cc(C(F)(F)F)ccc3n2C23CC4CC(CC(C4)C2)C3)cc1 | inactive | 51 | inactive | > 100 | inactive | inactive | inactive | > 18 | > 51 | 0.3 | > 100 | > 100 | 18 | > 100 | – | – | – | – | – |
| CN1CCN(CC(=O)Nc2ccc(-c3nc4cc(C(F)(F)F)ccc4n3C)cc2)CC1 | inactive | 16 | inactive | 41 | inactive | inactive | inactive | 15 | 7 | 22 | > 100 | > 100 | 44 | 19 | – | – | – | – | – |
| O=C(CN1CCCC1)Nc1ccc(-c2nc3cc(C(F)(F)F)ccc3[nH]2)cc1 | – | 29 | inactive | > 100 | inactive | – | – | 3 | 7 | 18 | > 100 | > 100 | 15 | > 100 | – | – | – | 5 | 6 |
| CCC(=O)Nc1ccc(-c2nc3cc(C(F)(F)F)ccc3n2C2CCCCC2)cc1 | inactive | 15 | inactive | 30 | inactive | inactive | inactive | > 18 | > 15 | 17 | > 100 | > 100 | 18 | 7 | – | – | – | – | – |
